Assay results published in ChEMBL document CHEMBL1154253, “Synthesis and serotonin transporter activity of sulphur-substituted alpha-alkyl phenethylamines as a new class of anticancer agents” (Eur J Med Chem, 2009).
≈ marks a conversion by molar mass, not a printed value. Calls of active or inactive are those of the source. No cut-off for these calls is given here.

What was measured:
[1] = system: SH-SY5Y; assay: Cytotoxicity against human SH-SY5Y cells after 48 hrs by neutral red assay; format: functional, cell-based
[2] = system: HEK293; assay: Cytotoxicity against human HEK293 cells after 48 hrs by neutral red assay; format: cell-based; details: HEK293, 48 h
Summary of the method: (§1)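 Neutral Red uptake: 5 × 10⁴ cells/well grown 24–36 h to sub-confluence, then treated 48 h. Cells incubated 3 ± 1 h with NR dye, washed and solubilised in 50% ethanol–1% acetic acid, and absorbance read at 540 nm (690 nm background). Viability given as % of vehicle-treated cells. pEC50 obtained by sigmoidal regression (Hill slope 1) using 4 concentrations in triplicate on two independent days. SERT-line values compared with parental HEK293 by two-way ANOVA with Bonferroni test. Sodium azide 30 mM and Triton-X 2% as positive controls.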

[3] = target: T1, Sodium-dependent serotonin transporter (Rattus norvegicus, UniProt P31652); assay: Inhibition of [3H]5-HT reuptake at rat SERT expressed in HEK293 cells after 2 mins by liquid scintillation counting; format: cell-based
T1 sequence (P31652 whole entry): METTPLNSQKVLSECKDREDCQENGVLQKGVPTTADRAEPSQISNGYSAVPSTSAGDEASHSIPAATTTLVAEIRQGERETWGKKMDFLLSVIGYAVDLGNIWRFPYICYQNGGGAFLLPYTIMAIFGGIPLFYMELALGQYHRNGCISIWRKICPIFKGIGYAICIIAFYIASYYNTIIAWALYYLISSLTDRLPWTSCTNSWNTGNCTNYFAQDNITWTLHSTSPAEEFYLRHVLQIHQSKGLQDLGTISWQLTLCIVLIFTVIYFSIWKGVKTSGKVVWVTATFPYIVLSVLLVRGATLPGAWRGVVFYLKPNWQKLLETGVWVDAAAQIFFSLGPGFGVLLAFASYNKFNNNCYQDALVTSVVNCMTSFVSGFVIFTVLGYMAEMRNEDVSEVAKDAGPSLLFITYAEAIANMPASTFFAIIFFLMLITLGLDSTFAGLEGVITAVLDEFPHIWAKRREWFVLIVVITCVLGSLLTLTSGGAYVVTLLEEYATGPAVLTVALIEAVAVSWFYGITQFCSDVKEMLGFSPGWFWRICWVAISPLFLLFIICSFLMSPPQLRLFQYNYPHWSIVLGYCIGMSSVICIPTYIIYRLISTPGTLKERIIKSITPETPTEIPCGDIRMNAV

[4] = target: T2, Sodium-dependent serotonin transporter (Homo sapiens, UniProt P31645); assay: Inhibition of [3H]5-HT uptake at SERT
Target sequence in this assay (P31645 whole entry): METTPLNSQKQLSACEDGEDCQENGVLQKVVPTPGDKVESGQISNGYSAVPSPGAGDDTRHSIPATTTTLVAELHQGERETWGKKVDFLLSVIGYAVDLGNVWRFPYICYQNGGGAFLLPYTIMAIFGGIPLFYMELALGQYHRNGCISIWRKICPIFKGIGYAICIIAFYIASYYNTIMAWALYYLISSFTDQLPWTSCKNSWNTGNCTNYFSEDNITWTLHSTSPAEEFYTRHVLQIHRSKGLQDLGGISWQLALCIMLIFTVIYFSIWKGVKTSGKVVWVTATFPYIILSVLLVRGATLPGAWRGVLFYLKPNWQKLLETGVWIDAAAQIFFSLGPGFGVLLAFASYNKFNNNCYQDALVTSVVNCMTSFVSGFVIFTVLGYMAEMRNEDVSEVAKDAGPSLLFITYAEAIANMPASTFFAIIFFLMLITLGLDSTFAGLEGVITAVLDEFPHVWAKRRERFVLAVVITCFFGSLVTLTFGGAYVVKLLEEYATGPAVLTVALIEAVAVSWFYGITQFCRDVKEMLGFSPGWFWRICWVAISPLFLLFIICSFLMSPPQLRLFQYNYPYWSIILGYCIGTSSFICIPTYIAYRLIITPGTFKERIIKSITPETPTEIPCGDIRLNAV

[5] = target: Sodium-dependent dopamine transporter (Homo sapiens, UniProt Q01959); assay: Inhibition of human dopamine transporter
Sequence of Sodium-dependent dopamine transporter (Q01959 whole entry): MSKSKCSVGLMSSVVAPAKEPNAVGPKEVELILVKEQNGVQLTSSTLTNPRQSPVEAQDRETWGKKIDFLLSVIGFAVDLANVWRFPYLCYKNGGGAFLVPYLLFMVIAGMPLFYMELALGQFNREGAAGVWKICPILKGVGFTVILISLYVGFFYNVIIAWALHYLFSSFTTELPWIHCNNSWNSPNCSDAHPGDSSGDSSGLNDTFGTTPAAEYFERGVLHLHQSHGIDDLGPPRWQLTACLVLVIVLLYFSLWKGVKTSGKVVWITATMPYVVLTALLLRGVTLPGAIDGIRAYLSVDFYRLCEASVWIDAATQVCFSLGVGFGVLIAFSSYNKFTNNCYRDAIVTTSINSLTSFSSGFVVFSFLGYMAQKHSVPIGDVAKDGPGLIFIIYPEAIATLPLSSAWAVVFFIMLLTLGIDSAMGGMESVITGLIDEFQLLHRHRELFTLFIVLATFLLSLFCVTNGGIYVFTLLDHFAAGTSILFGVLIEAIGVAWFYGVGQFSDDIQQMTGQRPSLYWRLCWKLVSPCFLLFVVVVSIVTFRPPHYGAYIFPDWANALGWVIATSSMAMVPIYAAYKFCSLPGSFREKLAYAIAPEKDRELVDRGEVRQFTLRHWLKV

[6] = target: Sodium-dependent noradrenaline transporter (Homo sapiens, UniProt P23975); assay: Inhibition of human noradrenaline transporter
Sequence of Sodium-dependent noradrenaline transporter (P23975 whole entry): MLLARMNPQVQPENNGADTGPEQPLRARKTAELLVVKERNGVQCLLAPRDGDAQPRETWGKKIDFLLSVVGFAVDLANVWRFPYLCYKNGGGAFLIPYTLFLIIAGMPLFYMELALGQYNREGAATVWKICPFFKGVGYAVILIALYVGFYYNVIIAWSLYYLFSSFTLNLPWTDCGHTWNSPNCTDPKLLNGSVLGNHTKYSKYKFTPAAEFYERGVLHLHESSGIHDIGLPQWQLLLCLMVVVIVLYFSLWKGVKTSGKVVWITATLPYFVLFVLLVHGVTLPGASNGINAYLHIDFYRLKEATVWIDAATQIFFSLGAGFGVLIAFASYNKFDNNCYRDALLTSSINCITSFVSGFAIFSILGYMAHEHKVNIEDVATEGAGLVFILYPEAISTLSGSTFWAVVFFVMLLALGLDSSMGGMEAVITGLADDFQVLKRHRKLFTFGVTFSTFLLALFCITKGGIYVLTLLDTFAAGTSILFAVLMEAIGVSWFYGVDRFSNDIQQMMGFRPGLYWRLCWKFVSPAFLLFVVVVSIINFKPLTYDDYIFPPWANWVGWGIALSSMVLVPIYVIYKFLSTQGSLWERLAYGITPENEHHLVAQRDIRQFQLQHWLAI

[7] = system: PBMC; assay: Cytotoxicity against human PBMC at 50 uM after 24 hrs by alamar blue assay; format: cell-based
Summary of the method: (§2)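 PBMCs from a healthy donor, separated on Ficoll and resuspended in IMDM with FCS and penicillin/streptomycin. Seeded at 1–5 × 10⁴ cells/200 µl and treated 24 h. Alamar Blue added, fluorescence read at ex 544/em 590 nm, background subtracted, untreated cells = 100% viability. Mean + S.E.M.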

[8] = system: PBMC; assay: Cytotoxicity against human PBMC at 10 uM after 24 hrs by alamar blue assay; format: cell-based; summary of the method: as §2
[9] = Induction of apoptosis in human MUTU-I cells after 24 hrs by annexin V-propidium iodide staining-based FACS analysis; format: functional, cell-based
[10] = system: HL-60; assay: Induction of apoptosis in human HL60 cells after 24 hrs by annexin V-propidium iodide staining-based FACS analysis; format: functional, cell-based; details: HL-60, 24 h
[11] = system: DG-75; assay: Induction of apoptosis in human DG75 cells after 72 hrs by annexin V-propidium iodide staining-based FACS analysis; format: functional, cell-based; details: DG-75, 72 h
[12] = system: DG-75; assay: Induction of apoptosis in human DG75 cells at 50 uM after 72 hrs by annexin V-propidium iodide staining-based FACS analysis; format: functional
[13] = system: HL-60; assay: Induction of apoptosis in human HL60 cells at 50 uM after 24 hrs by annexin V-propidium iodide staining-based FACS analysis; format: functional
[14] = Induction of apoptosis in human MUTU-I cells at 50 uM after 24 hrs by annexin V-propidium iodide staining-based FACS analysis; format: functional
[15] = target: T1, Sodium-dependent serotonin transporter; assay: Inhibition of [3H]5-HT uptake at SERT in rat brain synaptosome; format: tissue-based
[16] = target: Sodium-dependent serotonin transporter (Rattus norvegicus) (UniProt P31652); assay: Inhibition of [3H]5-HT reuptake at rat SERT expressed in HEK293 cells assessed as serotonin reuptake at 100 uM after 2 mins by liquid scintillation counting; format: cell-based; set-up: scale not given: the % may be the effect or the level left
Sequence of Sodium-dependent serotonin transporter (Rattus norvegicus) (P31652 whole entry): as the sequence (P31652 whole entry) above

[17] = target: Sodium-dependent serotonin transporter (Rattus norvegicus) (UniProt P31652); assay: Inhibition of [3H]5-HT reuptake at rat SERT expressed in HEK293 cells assessed as serotonin reuptake at […] after 2 mins by liquid scintillation counting; format: cell-based; set-up: scale not given: the % may be the effect or the level left
[18] = organism: Rattus norvegicus; assay: Selectivity ratio of IC50 for DAT in rat brain synaptosome to IC50 for SERT in rat brain synaptosome; format: tissue-based
[19] = organism: Rattus norvegicus; assay: Selectivity ratio of IC50 for NET in rat brain synaptosome to IC50 for SERT in rat brain synaptosome; format: tissue-based
[20] = target: T2, Sodium-dependent serotonin transporter; assay: Induction of human SERT-dependent cytotoxicity in SERT expressing HEK293 cells at 1 uM after 48 hrs by neutral red assay; format: cell-based; summary of the method: as §1
Target sequence in this assay (P31645 whole entry, looked up): as the sequence (P31645 whole entry) above

[21] = target: T2, Sodium-dependent serotonin transporter; assay: Inhibition of [3H]5-HT uptake at human SERT expressed in HEK293 cells after 10 mins by scintillation counting; format: cell-based
Target sequence in this assay (P31645 whole entry): as above

[22] = system: HEK293; assay: Cytotoxicity against human HEK293 cells at 1 uM after 48 hrs by neutral red assay; format: cell-based; details: hek293, 48 h; summary of the method: as §1
[23] = target: Sodium-dependent serotonin transporter (Rattus norvegicus) (UniProt P31652); assay: Inhibition of [3H]5-HT reuptake at rat SERT expressed in HEK293 cells assessed as serotonin reuptake at 10 uM after 2 mins by liquid scintillation counting; format: cell-based; set-up: scale not given: the % may be the effect or the level left
Summary of the method: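 HEK293 TREx cells stably carrying rat SERT-FLAG were plated on poly-L-lysine, and expression was induced with tetracycline for 24 h. Cells were washed in TB buffer (10 mM HEPES, 150 mM NaCl, 2 mM KCl, 1 mM CaCl₂, 1 mM MgCl₂) and preincubated with compound for 5 min at 37 °C. [³H]5-HT (~1 Ci/mmol) uptake then ran 2 min at room temperature. Uptake was stopped with cold paroxetine-containing buffer, and cells were lysed in 2% SDS and counted by scintillation. Paroxetine-defined non-specific uptake was subtracted, and untreated cells were set as 100% reuptake.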

[24] = target: Sodium-dependent serotonin transporter (Rattus norvegicus) (UniProt P31652); assay: Inhibition of [3H]5-HT reuptake at rat SERT expressed in HEK293 cells at 100 uM after 2 mins by liquid scintillation counting; format: cell-based
[25] = target: Sodium-dependent serotonin transporter (Rattus norvegicus) (UniProt P31652); assay: Inhibition of [3H]5-HT reuptake at rat SERT expressed in HEK293 cells at 1 uM after 2 mins by liquid scintillation counting; format: cell-based
[26] = system: HL-60; assay: Antiproliferative activity against human HL60 cells after 24 hrs by alamar blue assay; format: functional, cell-based; details: HL-60, 24 h
[27] = Antiproliferative activity against human MUTU-I cells after 24 hrs by alamar blue assay
[28] = system: DG-75; assay: Antiproliferative activity against human DG75 cells after 24 to 72 hrs by alamar blue assay; format: functional, cell-based
Summary of the method: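 Cells seeded at 1–5 × 10⁴ per well and exposed to compound for the stated time. Alamar Blue was then added, followed by 4–6 h incubation at 37 °C in the dark. Fluorescence was read at excitation 544 nm and emission 590 nm. Medium-plus-dye background was subtracted, and untreated cells were set as 100% viability. Readings were in triplicate on two independent days.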

SMILES	EC50 ([1]; read-out: pEC50 (converted))	EC50 ([2]; read-out: pEC50 (converted))	IC50 [3]	also measured
CCC(Cc1ccc(SC)cc1)NCCOC (stereo not drawn)	3890 µM	16.2 µM	2.82 µM	
COCCNC(C)Cc1ccc(SC)cc1 (stereo not drawn)	1350 µM	22.9 µM	3.58 µM	
CCC(Cc1ccc(SC)cc1)NC(C)C (stereo not drawn)	339 µM	17.4 µM	1.94 µM	
CCNC(CC)Cc1ccc(SC)cc1 (stereo not drawn)	151 µM	10 µM	0.823 µM	
CNC(C)Cc1ccc(SC)cc1 (stereo not drawn)	1550 µM	19.5 µM	0.417 µM	
CNC(C)Cc1ccc2c(c1)OCO2 (stereo not drawn) [MIDOMAFETAMINE]	> 10000 µM	245 µM	1.06 µM	IC50 [4]: 0.425 µM; IC50 [5]: 1.44 µM; IC50 [6]: 0.405 µM
CC(N)Cc1ccc(SCc2ccccc2)cc1 (stereo not drawn)	19.5 µM	2.95 µM	0.679 µM	EC50 ([1]; read-out: EC50): 1 µM
CCSc1ccc(CC(C)N)cc1 (stereo not drawn)	64.6 µM	15.1 µM	1.4 µM	EC50 ([1]; read-out: EC50): 1 µM
COc1ccc(CC(C)N)cc1 (stereo not drawn) [PARA-METHOXYAMPHETAMINE]	> 10000 µM	457 µM	0.173 µM	
CSc1ccc(CC(C)NO)cc1 (stereo not drawn)	575 µM	38 µM	0.436 µM	
CSc1ccc(CC(C)NC2CC2)cc1 (stereo not drawn)	372 µM	18.6 µM	0.702 µM	
CSc1ccc(CC(C)N(C)C)cc1 (stereo not drawn)	1860 µM	20 µM	0.52 µM	
CCC(N)c1ccc(SC)cc1 (stereo not drawn)	19.5 µM	3.16 µM	> 25 µM	Activity [7]: Non-toxic; Activity [8]: Non-toxic; EC50 [9]: 21 µM; EC50 [10]: 29.5 µM; EC50 [11]: 33.8 µM; Activity [12]: 40%; Activity [13]: 40%; Activity [14]: 40%
CC(N)Cc1ccc2c(c1)OCO2 (stereo not drawn) [TENAMFETAMINE]	> 10000 µM	324 µM	0.996 µM	IC50 [5]: 0.89 µM; IC50 [6]: 0.266 µM
CCNC(C)Cc1ccc(SCC)cc1 (stereo not drawn)	302 µM	6.31 µM	0.478 µM	
C=CCNC(C)Cc1ccc(SC)cc1 (stereo not drawn)	123 µM	15.5 µM	0.524 µM	
CC(N)Cc1ccc(Cl)cc1 (stereo not drawn)				IC50 [15]: 0.182 µM; IC50 [5]: 0.424 µM; IC50 [6]: 0.207 µM
CCC(N)Cc1ccc(SC)cc1 (stereo not drawn)	437 µM	14.8 µM	0.611 µM	
CCSc1ccc(CC(C)NO)cc1 (stereo not drawn)	708 µM	32.4 µM	0.625 µM	
CCSc1ccc(CC(C)NC)cc1 (stereo not drawn)	282 µM	7.59 µM	0.724 µM	
CCC(Cc1ccc(SC)cc1)NC1CC1 (stereo not drawn)	> 10000 µM	10.7 µM	0.872 µM	
CSc1ccc(CC(C)N(C)O)cc1 (stereo not drawn)	229 µM	24 µM	1.87 µM	

SMILES	EC50 ([1]; read-out: pEC50 (converted))	EC50 ([2]; read-out: pEC50 (converted))	IC50 [3]	also measured
CCNC(C)Cc1ccc(SC)cc1 (stereo not drawn)	1860 µM	16.2 µM	0.963 µM	
CONC(C)Cc1ccc(SC)cc1 (stereo not drawn)	2450 µM	11 µM	0.664 µM	
C#CCNC(C)Cc1ccc(SC)cc1 (stereo not drawn)	2340 µM	24.5 µM	0.688 µM	
CCSc1ccc(CC(N)CC)cc1 (stereo not drawn)	53.7 µM	5.13 µM	1.29 µM	
CC(N)Cc1ccc(S(C)(=O)=O)cc1 (stereo not drawn)	> 10000 µM	> 10000 µM		Activity [16]: 100%; Activity [17]: 100%
CC(N)Cc1ccc(SCCN(C)C)cc1 (stereo not drawn)	240 µM	8.71 µM	43.3 µM	EC50 ([1]; read-out: EC50): 1 µM
C#CCNC(CC)Cc1ccc(SC)cc1 (stereo not drawn)	394 µM	20.4 µM	0.399 µM	
CSc1ccc(CC(C)N)cc1 (stereo not drawn) [4-METHYLTHIOAMPHETAMINE]	608 µM	18.6 µM	0.207 µM	EC50 ([1]; read-out: EC50): 1 µM; IC50 [4]: 0.074 µM; Ratio IC50 [18]: 3070; Ratio IC50 [19]: 2370; Activity [20]: Active; IC50 [5]: 3.07 µM; Ki [21]: 0.45 µM; IC50 [6]: 2.38 µM; Activity [22]: Toxic
CCNC(CC)Cc1ccc(SCC)cc1 (stereo not drawn)	245 µM	251 µM	1.8 µM	
CON(C)C(C)Cc1ccc(SC)cc1 (stereo not drawn)	> 10000 µM	525 µM	25.1 µM	
CCCNC(CC)Cc1ccc(SC)cc1 (stereo not drawn)	3020 µM	303 µM	0.621 µM	
CSc1ccc(CC(C)NCCO)cc1 (stereo not drawn)	2290 µM	10 µM	0.868 µM	
CCCCCSc1ccc(C(N)CC)cc1 (stereo not drawn)	> 10000 µM	2690 µM		Activity [23]: 65%
CCSc1ccc(CC(CC)NO)cc1 (stereo not drawn)	1820 µM	11.5 µM	1.45 µM	
CCC(Cc1ccc(SC)cc1)NO (stereo not drawn)	31.6 µM	8.51 µM	0.598 µM	
CSc1ccc(CC(C)NC(C)C)cc1 (stereo not drawn)	1950 µM	30.9 µM	1.85 µM	
CCC(Cc1ccc(SC)cc1)NC (stereo not drawn)	832 µM	50.1 µM	0.437 µM	
CCSc1ccc(CC(C)N(C)O)cc1 (stereo not drawn)	43.7 µM	12.3 µM	1.57 µM	
CC(N)Cc1ccc(SC(C)(C)C)cc1 (stereo not drawn)	20.4 µM	7.24 µM		inhibition [24]: 100%; EC50 ([1]; read-out: EC50): 1 µM
CCSc1ccc(CC(CC)N(C)O)cc1 (stereo not drawn)	209 µM	51.3 µM	2 µM	
CCSc1ccc(CC(CC)NC)cc1 (stereo not drawn)				EC50 ([2]; read-out: EC50): > 100 µM; inhibition [25]: 26%
CC(=O)O[C@H]1C(=O)[C@@]2(C)[C@H]([C@H](OC(=O)c3ccccc3)[C@]3(O)C[C@H](OC(=O)[C@H](O)[C@@H](NC(=O)c4ccccc4)c4ccccc4)C(C)=C1C3(C)C)[C@]1(OC(C)=O)CO[C@@H]1C[C@@H]2O [PACLITAXEL]				IC50 [26]: 4 ng/mL (≈ 4.68 nM); IC50 [27]: 0.01 µM; IC50 [28]: 0.01 µM
